Screening results: PubChem, several laboratories
CendR NRP1 mod = NRP-1/CendR interaction modulation; O14786; FAM-RPARPAR peptide binding to NRP-1, fluorescence polarization; inhibition, % at 25 µM; 360,000 tested, 0.85% active;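 active = inhibition or corrected inhibition above about 18%, plus a signal ratio from 0.5 to 1.5, limit read from the data, passing the limit was not always enough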
Arr AP2 block = human beta-arrestin and AP2 interaction inhibition. 340,000 tested, 0.31% active. FITC-arrestin peptide / GST-AP2 beads, flow cytometry; AP2 beta2 appendage carries R879A mutation. AID 504490. inhibition, % at 10 µM;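 active = inhibition above a set limit, near 3 SD of compounds lacking own fluorescence, cut at about 54% in these data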
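system = GST-tagged AP2 beta2-adaptin appendage (R879A) on 4 µm glutathione beads | reagent = FITC-labelled arrestin peptide probe, 50 nM final | schedule = compound with beads 12 min RT, then probe 1 h RT | signal = HyperCyt-sampled flow cytometry, FL1 channel, ex 488/em 535 nm | read-out = percent response from loss of bead-bound FITC fluorescence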
CaV13 FRET inh = Disruptors of the CACNA1D IQ motif to Ca2+-dependent inactivation inhibitor domain association, primary screening, Förster resonance energy transfer in intact living …; HEK cells, CFP/YFP FRET ICDI-IQ, plate reader, 10 min; percent FRET-ratio fall versus neutral wells; inhibition, % at 12.3 µM; 340,000 tested, 0.098% active; AID 743397;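 active = mean replicate inhibition of at least 30% and at least 1% of replicates passing that level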
ADAM10 inh = ADAM10 inhibition, QFRET primary screen; recombinant ADAM10, EDANS/DABCYL FRET peptide cleavage, 3 h; inhibition, % at 7 µM; 370,000 tested, 0.62% active; AID 720582;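 active = inhibition above a per-campaign cutoff equal to the mean of compounds falling between control-based bounds plus 3 SD, cut at about 20% in these data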
FAS-TE inh = inhibitors of human fatty acid synthase thioesterase domain; P49327; recombinant FAS-TE, OMFH fluorogenic substrate, fluorescence endpoint; inhibition, % at 15 µM; 360,000 tested, 0.67% active; AID 602261;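 active = compounds whose normalised, plate-corrected inhibition of enzyme fluorescence in the single-dose primary screen is 50% or more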
ADAM17 inh = ADAM17 inhibition, QFRET primary screen | inhibition, % at 6.95 µM | P78536 | recombinant ADAM17, EDANS/DABCYL FRET peptide cleavage | 370,000 tested, 0.83% active;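 active = inhibition above the mean of compounds lying between control limits plus 3 SD, set per campaign, cut at about 8.5% in these data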
FAS-TE inh conf = confirmation of human fatty acid synthase thioesterase inhibitors | shares compounds with FAS-TE inh | recombinant FAS-TE, OMFH fluorogenic substrate, fluorescence | inhibition, % at 15 µM | 2,300 tested, 45% active | AID 624325;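 active = compounds inhibiting the enzyme by at least 50% at 15 µM in any one of the replicates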
Large screens that a line does not name were inactive (follow-up assays come after a bar, where shown). Compounds with a hit are over-represented: about 2.9% of the library has one in this group of screens.

COc1cc(OC)c(N(C)S(=O)(=O)c2cccc(C(=O)OCC(=O)N(C)C3CCCCC3)c2)cc1Cl	FAS-TE inh 65.7 | FAS-TE inh conf inactive
COc1ccc(-n2c(COc3ccc(Cl)cc3)nnc2SCC(=O)Nc2ccc(Oc3ccccc3)cc2)cc1	none (no result: CendR NRP1 mod, Arr AP2 block, CaV13 FRET inh, FAS-TE inh)
CCCCn1c(CN2CCN(c3cccc(Cl)c3)CC2)nc2c1c(=O)n(C)c(=O)n2C	FAS-TE inh 70.7 | FAS-TE inh conf 54.4
O=C(NCc1ccncc1)[C@@H]1CCCN1C(=O)[C@H]1CCCN1C(=O)c1cccc2ccccc12	none (no result: Arr AP2 block)
O=C(N[C@@H](Cc1cccnc1)C(=O)N1CCC[C@H]1C(=O)NCc1ccccc1)c1ccc(Cl)c(Cl)c1	none (no result: CendR NRP1 mod, Arr AP2 block, CaV13 FRET inh, FAS-TE inh)
CCC(=O)N1c2ccccc2NC2=C(C(=O)CC(c3ccco3)C2)C1c1ccco1 (centres undefined)	none
Cc1cccc(C)c1N1CCN(C(c2ccnc3ccccc23)c2nnnn2-c2ccc3c(c2)OCCO3)CC1 (centres undefined)	FAS-TE inh 79 (no result: Arr AP2 block) | FAS-TE inh conf inactive
COc1cccc(-c2nnc3sc(-c4ccc(Br)o4)nn23)c1	none (no result: CendR NRP1 mod, Arr AP2 block, CaV13 FRET inh, FAS-TE inh)
Cc1ccc(C)c(CN2C(=O)c3ccccc3S(=O)c3ccc(C(=O)N4CCN(c5ccccn5)CC4)cc32)c1 (centres undefined)	FAS-TE inh 72.0 | FAS-TE inh conf inactive
CN(N=Cc1ccc([N+](=O)[O-])cc1)c1ccccn1	FAS-TE inh 50.2 (no result: Arr AP2 block) | FAS-TE inh conf inactive
O=C(Nc1cc(S(=O)(=O)N2CCOCC2)ccc1O)c1ccc(S(=O)(=O)N2CCCCC2)cc1	none
COc1ccc(C2=C(c3ccc([N+](=O)[O-])cc3)C(=O)OC2)cc1	none
CCC12CN(C(=O)c3ccc([N+](=O)[O-])cc3)CC(CC)(CN(C(=O)c3ccc([N+](=O)[O-])cc3)C1)C2=O	FAS-TE inh 58.4 | FAS-TE inh conf inactive
COC(=O)[C@@]12CCCCN1[C@H](c1ccc(-c3ccc(Cl)c(Cl)c3)c(OC)c1)[C@H]1C(=O)N(C)C(=O)[C@H]12	FAS-TE inh 60 | FAS-TE inh conf inactive
COc1ccc(N2CCN(CCCNC(=O)CCc3cccc(F)c3)CC2)cc1	none (no result: CendR NRP1 mod, Arr AP2 block, CaV13 FRET inh, FAS-TE inh)
O=C(O)c1ccccc1NS(=O)(=O)c1ccc(NN=Cc2ccc(F)cc2)c([N+](=O)[O-])c1	FAS-TE inh 57 (no result: CaV13 FRET inh, ADAM10 inh, ADAM17 inh) | FAS-TE inh conf 71
COc1cc2c(cc1NC(=O)CCC(=O)O)oc1ccccc12	none
COc1ccc(-c2ccc3c(c2)c(Sc2ccccc2)c(-c2ccccc2)n3C)cn1	none (no result: Arr AP2 block)
O=C(Cn1cnc([N+](=O)[O-])n1)N/N=C/c1cc(Cl)ccc1O	FAS-TE inh 78.6 | FAS-TE inh conf 87.9
COc1cc(NC(=O)Nc2ccc3c(c2)OCO3)cc(OC)c1OC	none
O=C(CCC(=O)Nc1ccc(F)cc1)N/N=C/c1cc([N+](=O)[O-])ccc1O	FAS-TE inh 55.7 | FAS-TE inh conf 65.4
Cc1ccc(S(=O)(=O)c2nnn3c2nc(N2CCC(C(N)=O)CC2)c2ccccc23)cc1C	FAS-TE inh 53 | FAS-TE inh conf 61
CC1(C(=O)NS(=O)(=O)c2ccc(C#N)cc2)CCN1C(=O)Cc1ccc(Cl)cc1Cl (centres undefined)	FAS-TE inh 55.0 (no result: Arr AP2 block) | FAS-TE inh conf 70.4
O=C(Cc1ccc(S(=O)(=O)N2CCOCC2)s1)N1CCN(S(=O)(=O)c2cccc([N+](=O)[O-])c2)CC1	none
COc1ccc2c(c1)OC[C@H]1[C@H]2N2C(=O)c3ccc(F)cc3NC(=O)[C@@]2(C)[C@H]1c1ccccc1	FAS-TE inh 84, ADAM17 inh 9.1 | FAS-TE inh conf inactive
O=C(c1ccc(Cl)cc1)C1CCN(c2ncnc3sccc23)CC1	none (no result: CendR NRP1 mod, Arr AP2 block, CaV13 FRET inh, FAS-TE inh)
O=C(COC(=O)[C@H](Cc1c[nH]c2ccccc12)NC(=O)c1cccs1)NCc1ccccc1	none
CCOC(=O)[C@]12CCCC=C1N(CCC1=CCCCC1)C(=O)[C@H](CC(=O)NCCC(C)C)C2	none (no result: Arr AP2 block, FAS-TE inh)
CN1CCCCC(NC(=O)c2ccc(Cl)cc2Cl)C1=O (centres undefined)	none (no result: CendR NRP1 mod, Arr AP2 block, FAS-TE inh)
CC[C@H](CCCc1ccc(OC)cc1)CCC(=O)N1CCOCC1	none (no result: CendR NRP1 mod, Arr AP2 block, CaV13 FRET inh, FAS-TE inh)
Cc1ccc(S(=O)(=O)Nc2ccccc2C(=O)Nc2nc(-c3ccc(F)cc3)cs2)cc1	FAS-TE inh 56 | FAS-TE inh conf 58
CN1C[C@H](C(=O)N[C@]2(C)O[C@@]3(O)[C@@H]4CCCN4C(=O)[C@H](Cc4ccccc4)N3C2=O)CC2c3cccc4[nH]cc(c34)C[C@H]21 (some centres undefined)	FAS-TE inh 56 | FAS-TE inh conf 52
CCN(CC)S(=O)(=O)c1ccc2oc(C(=O)N3CCc4ccccc4C3)c(C)c2c1	none (no result: CaV13 FRET inh, ADAM10 inh, ADAM17 inh)
O=C(NN=Cc1ccccc1Cl)C(=O)Nc1cccc(C(F)(F)F)c1	none (no result: CendR NRP1 mod, Arr AP2 block, FAS-TE inh)
COCCN=C1S/C(=C\c2cc(C)n(-c3ccc(F)cc3F)c2C)C(=O)N1C	none (no result: CendR NRP1 mod, Arr AP2 block, CaV13 FRET inh, FAS-TE inh)
CC[C@@]1(c2cccc(C)c2)C(=O)N(C(=O)OC)N1C(=O)OC	FAS-TE inh 79.2 | FAS-TE inh conf 70.5
COC(=O)[C@]12C[C@H](CC(=O)N3CCC(c4ccccc4)CC3)C(=O)N(CCC3=CCCCC3)C1=C[C@H](C(C)(C)C)O[C@@H]2C	none (no result: CendR NRP1 mod, Arr AP2 block, FAS-TE inh)
COC(=O)[C@]1(Cc2ccccc2)N[C@H](c2ccc(-c3cccc(Cl)c3)c(OC)c2)[C@@H]2C(=O)N(C)C(=O)[C@@H]21	FAS-TE inh 93.4 | FAS-TE inh conf inactive
CCN(C(=O)COC(=O)c1cc(-c2cccc3ccccc23)nc2ccccc12)C1CCS(=O)(=O)C1 (centres undefined)	FAS-TE inh 60 | FAS-TE inh conf inactive
COc1cc2sc(-c3ccc(S(C)(=O)=O)cc3)c(-c3ccc4c(c3)OCO4)c2cc1OC	FAS-TE inh 80 | FAS-TE inh conf inactive
O=C(Cc1ccc(S(=O)(=O)N2CCOCC2)s1)N1CCN(S(=O)(=O)c2ccccc2[N+](=O)[O-])CC1	FAS-TE inh 87.3 | FAS-TE inh conf 83.3
O=C1C=C(c2ccc(Cl)c(C(F)(F)F)c2)C[C@@H](c2ccc(F)cc2)C1	FAS-TE inh 53.2 | FAS-TE inh conf inactive
